In ChEMBL document CHEMBL2034856, “Synthesis and evaluation of 11β-(4-substituted phenyl) estradiol analogs: transition from estrogen receptor agonists to antagonists” (Bioorg Med Chem, 2012):

Legend:
[1] = biological target: Estrogen receptor beta (Homo sapiens) (UniProt Q92731); experiment: Displacement of [3H]estradiol from human ERbeta LBD expressed in Escherichia coli
[2] = biological target: T1, Estrogen receptor (Homo sapiens) (UniProt P03372); experiment: Agonist activity at Estrogen receptor expressed in human Ishikawa cells assessed as induction of alkaline phosphatase after 3 days by spectrophotometry relative to estradiol; assay type: functional, cell-based
T1 sequence (whole entry): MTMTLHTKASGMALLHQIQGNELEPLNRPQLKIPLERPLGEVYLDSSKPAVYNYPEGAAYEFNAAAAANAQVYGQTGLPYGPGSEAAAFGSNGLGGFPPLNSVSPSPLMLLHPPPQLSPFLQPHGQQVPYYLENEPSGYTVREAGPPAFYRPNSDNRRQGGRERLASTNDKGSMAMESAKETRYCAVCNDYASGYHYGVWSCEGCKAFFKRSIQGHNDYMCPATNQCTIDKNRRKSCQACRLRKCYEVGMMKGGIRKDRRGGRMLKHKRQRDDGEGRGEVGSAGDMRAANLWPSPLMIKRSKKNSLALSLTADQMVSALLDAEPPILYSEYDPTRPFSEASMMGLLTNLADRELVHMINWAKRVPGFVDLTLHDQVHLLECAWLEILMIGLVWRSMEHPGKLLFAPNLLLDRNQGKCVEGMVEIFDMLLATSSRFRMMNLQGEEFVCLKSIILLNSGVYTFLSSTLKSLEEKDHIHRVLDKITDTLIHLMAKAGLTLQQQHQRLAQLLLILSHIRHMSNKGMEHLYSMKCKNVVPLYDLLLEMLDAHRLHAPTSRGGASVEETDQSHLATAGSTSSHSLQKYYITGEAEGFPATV
Outline: (§1)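 Ishikawa endometrial adenocarcinoma cells were grown in phenol red-free medium with charcoal-stripped bovine serum, with steroids across at least 6 orders of magnitude, for 3 days. Cells were then washed and freeze-thawed, and alkaline phosphatase was read kinetically as p-nitrophenol at 405 nm from 5 mM p-nitrophenyl phosphate at pH 9.8. RSA is the ratio of 1/EC50 versus E2 ×100, from curve fitting. At least 3 experiments were run in duplicate.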

Estrogen receptor = biological target: T2, Estrogen receptor (Homo sapiens, UniProt P03372); experiment: Antagonist activity at Estrogen receptor expressed in human Ishikawa cells assessed as inhibition of estradiol-induced increase in alkaline phosphatase after 3 days by spectrophotometry; assay type: functional, cell-based
T2 sequence (P03372 whole entry): T1 sequence (whole entry)
Outline: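 Ishikawa cells were grown in phenol red-free, charcoal-stripped bovine serum medium. Compounds at 10−6 to 10−12 M were tested against 10−9 M E2 for 3 days. Ki came from curve fitting. At least 3 experiments were run in duplicate.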

[3] = biological target: T3, Estrogen receptor (Bos taurus) (UniProt P49884); experiment: Displacement of [3H]estradiol from calf cytosolic ER relative to estradiol
T3 sequence (whole entry): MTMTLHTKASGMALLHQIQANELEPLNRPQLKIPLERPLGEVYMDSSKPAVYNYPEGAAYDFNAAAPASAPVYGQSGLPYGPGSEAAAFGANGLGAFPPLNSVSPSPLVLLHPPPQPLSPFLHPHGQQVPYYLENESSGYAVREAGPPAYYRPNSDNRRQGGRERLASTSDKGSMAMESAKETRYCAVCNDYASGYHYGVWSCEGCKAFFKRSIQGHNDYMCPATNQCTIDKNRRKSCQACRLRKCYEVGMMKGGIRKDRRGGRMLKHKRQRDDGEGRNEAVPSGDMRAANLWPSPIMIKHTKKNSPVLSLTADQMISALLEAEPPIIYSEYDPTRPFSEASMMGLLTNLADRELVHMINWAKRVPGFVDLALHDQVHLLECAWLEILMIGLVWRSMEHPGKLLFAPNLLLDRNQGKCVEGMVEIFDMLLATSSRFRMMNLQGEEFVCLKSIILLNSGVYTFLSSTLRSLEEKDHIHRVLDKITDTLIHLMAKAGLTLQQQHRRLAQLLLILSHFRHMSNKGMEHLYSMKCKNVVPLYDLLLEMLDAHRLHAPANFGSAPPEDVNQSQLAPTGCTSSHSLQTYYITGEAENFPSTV

[4] = biological target: T1, Estrogen receptor (Homo sapiens); experiment: Mixed agonist and antagonist activity at Estrogen receptor expressed in human Ishikawa cells assessed as induction of alkaline phosphatase after 3 days by spectrophotometry relative to estradiol; assay type: functional, cell-based; design: scale not given: the % may be the effect or the level left; outline: as §1

Estrogen receptor beta (Homo sapiens), sequence (Q92731 whole entry, the tested form may be a part): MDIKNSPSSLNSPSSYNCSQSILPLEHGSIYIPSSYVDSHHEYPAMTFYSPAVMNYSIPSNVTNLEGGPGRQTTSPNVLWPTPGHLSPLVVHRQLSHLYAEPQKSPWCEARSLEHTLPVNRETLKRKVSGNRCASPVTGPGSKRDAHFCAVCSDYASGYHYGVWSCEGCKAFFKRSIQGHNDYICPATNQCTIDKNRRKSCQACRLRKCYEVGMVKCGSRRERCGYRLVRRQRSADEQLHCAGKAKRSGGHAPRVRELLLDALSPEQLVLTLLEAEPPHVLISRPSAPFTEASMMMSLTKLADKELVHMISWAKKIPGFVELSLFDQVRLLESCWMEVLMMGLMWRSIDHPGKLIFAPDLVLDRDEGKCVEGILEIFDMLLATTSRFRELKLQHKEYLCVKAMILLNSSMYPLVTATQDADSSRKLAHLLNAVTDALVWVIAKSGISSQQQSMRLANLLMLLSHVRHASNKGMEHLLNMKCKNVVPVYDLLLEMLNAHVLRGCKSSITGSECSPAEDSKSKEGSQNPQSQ

Row | SMILES | RBA [1] [%] | RSA [2] [%] | other results
1 | C=C[C@H]1C[C@]2(C)[C@@H](O)CC[C@H]2[C@@H]2CCc3cc(O)ccc3[C@H]21 |  | 70 | 
2 | C[C@]12C[C@H](c3ccc(OCCOCCOCCn4cc(CNC5=CC(=O)c6ccccc6C5=O)nn4)cc3)[C@@H]3c4ccc(O)cc4CC[C@H]3[C@@H]1CC[C@@H]2O |  |  | Ki (Estrogen receptor): 1.1 nM
3 | COc1ccc(/C(=C(/C#N)c2ccc(O)cc2)c2ccc(O)cc2)cc1 |  |  | RBA [3]: 17%
4 | COc1ccc([C@H]2C[C@]3(C)[C@@H](O)CC[C@H]3[C@@H]3CCc4cc(O)ccc4[C@H]32)cc1 |  |  | Activity [4]: 35%
5 | CO[C@H]1C[C@]2(C)[C@@H](O)CC[C@H]2[C@@H]2CCc3cc(O)ccc3[C@H]21 |  | 76 | 
6 | N#CC(=C(c1ccc(O)cc1)c1ccc(O)cc1)c1ccc(O)cc1 |  |  | RBA [3]: 166%

More lines, main results first:

Row | RBA [1] [%] | RSA [2] [%] | SMILES | other results
7 | 17 |  | CN(C)CCOc1ccc([C@H]2C[C@]3(C)[C@@H](O)CC[C@H]3[C@@H]3CCc4cc(O)ccc4[C@H]32)cc1 | 
8 | 41 | 17 | C[C@]12C[C@H](c3ccc(O)cc3)[C@@H]3c4ccc(O)cc4CC[C@H]3[C@@H]1CC[C@@H]2O | 
9 | 27 |  | C[C@]12C[C@H](c3ccc(OCCCCCS(=O)(=O)C(F)(F)C(F)(F)F)cc3)[C@@H]3c4ccc(O)cc4CC[C@H]3[C@@H]1CC[C@@H]2O | Ki (Estrogen receptor): 5.3 nM
